Screening data: PubChem BioAssay, several laboratories
ERb coact inh: blocks coactivator binding to human estrogen receptor beta | TR-FRET ER-beta LBD / SRC1-Cy5 peptide binding; receptor agonist-loaded with 1 µM estradiol | inhibition, % at 25.6 µM | 86,000 compounds, 1.3% hits;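 active = compounds whose percent inhibition of the receptor-coactivator binding signal exceeds about 50% in the single-dose screen, limit read from the data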;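 note: 0% = receptor plus peptide wells without compound and 100% = peptide-only wells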
Smad3 FoxH1 inh: blocks human Smad3 binding to FoxH1 peptide. TR-FRET Smad3/Dy647-FoxH1 peptide binding, europium anti-His. inhibition, % at 25 µM. 88,000 compounds, 0.29% hits. AID 630;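 active = compounds that reduce the energy-transfer binding signal between the protein and its labelled peptide by more than half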;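 note: 0% = Smad3 plus labelled peptide maximal FRET and 100% = peptide-only background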
ERa coact pot: enhances coactivator binding to human estrogen receptor alpha | P03372 | TR-FRET ERalpha-LBD/SRC-Cy5 coactivator binding, 2 h; 100 = basal binding, no effect | coactivator binding (% of control), % at 25.6 µM | 86,000 compounds, 1.3% hits; in the data active = activity above about 200%;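 note: binding measured in presence of low estradiol as agonist stimulus; 0% = peptide alone without receptor and 100% = receptor with peptide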
Target sequence (P03372 whole entry, looked up, the tested form may be a part): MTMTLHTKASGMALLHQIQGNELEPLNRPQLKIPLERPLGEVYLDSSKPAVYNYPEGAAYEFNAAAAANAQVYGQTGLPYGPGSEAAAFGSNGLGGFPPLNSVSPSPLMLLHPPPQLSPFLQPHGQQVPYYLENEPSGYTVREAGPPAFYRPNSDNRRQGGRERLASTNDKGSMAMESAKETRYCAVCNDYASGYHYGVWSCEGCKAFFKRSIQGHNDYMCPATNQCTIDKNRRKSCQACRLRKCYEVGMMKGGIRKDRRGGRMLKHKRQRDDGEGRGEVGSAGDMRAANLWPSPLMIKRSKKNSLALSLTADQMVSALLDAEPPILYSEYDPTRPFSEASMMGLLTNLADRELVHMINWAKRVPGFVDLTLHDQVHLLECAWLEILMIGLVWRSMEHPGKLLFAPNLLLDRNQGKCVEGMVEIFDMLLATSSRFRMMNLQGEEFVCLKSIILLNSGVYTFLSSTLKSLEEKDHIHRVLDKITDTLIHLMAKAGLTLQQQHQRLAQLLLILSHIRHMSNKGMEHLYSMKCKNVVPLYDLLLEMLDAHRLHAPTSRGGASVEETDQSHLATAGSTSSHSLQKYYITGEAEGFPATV
FAK blocker: inhibitors of human focal adhesion kinase. biochemical FAK kinase activity assay. inhibition, %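 (tested at 7 µM)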. 97,000 compounds, 0.84% hits. AID 727; in the data active = inhibition above about 19%;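 note: 0% = DMSO and 100% = reference compound high control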
ERa SRC1 inh: blocks coactivator binding to human estrogen receptor alpha | TR-FRET ER-alpha LBD / SRC-1 peptide, estradiol-bound | inhibition, % at 25.6 µM | 86,000 compounds, 1.7% hits | AID 629; in the data active = inhibition above about 50%;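 note: 0% = receptor plus peptide control and 100% = peptide only without receptor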
HIV Rev-RRE inh: disrupts HIV-1 Rev binding to RRE RNA. Rev peptide-RRE RNA binding, FRET. 97,000 compounds, 0.79% hits. AID 704. P05866. inhibition, % at 8 µM;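 active = inhibition above the screen-wide mean plus 3 SD, cut at about 35% in these data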;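 note: 0% = median DMSO wells and 100% = median Neomycin B control wells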
Target sequence (P05866 whole entry, looked up): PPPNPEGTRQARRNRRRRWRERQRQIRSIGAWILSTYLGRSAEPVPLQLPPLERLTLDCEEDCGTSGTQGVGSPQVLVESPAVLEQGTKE
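Test system – labelled RRE RNA duplex and labelled Rev peptide · Reagent – labelled Rev peptide · Doses – one concentration, 8 µM nominal · Incubation – 5 + 15 min at 25 °C · Signal – FRET fluorescence readout · Read-out basis – % inhibition of FRET ratio versus controls · Control set – DMSO wells as 0% and neomycin B wells as 100% inhibition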
* marks the source's active call; other numbers are inactive results; . = no result shown; [ ] = remark or other dose. Hits are enriched below; roughly 4% of the tested compounds scored in any of these assays.

SMILES	ERb coact inh	Smad3 FoxH1 inh	ERa coact pot	FAK blocker	ERa SRC1 inh	HIV Rev-RRE inh
C=CCn1c(SCC(=O)Nc2sccc2C(N)=O)nc2ccc(Cl)cc2c1=O	47.5	9.7	121.9	-4.0	64.2*[fluorescence artefact?]	9.6
Cc1ccc(CCN2CC(C(=O)NCCCN3CCCCCC3)CC2=O)cc1 (stereo not given)	57.6*[fluorescence artefact?]	66.2*	917.2*[fluorescence artefact?]	15.9	17.3	10.0
CCn1c(=O)c2cc(C(=O)Nc3cc(C)on3)sc2c2ccccc21	44.0	31.1	140.8	-8.1	54.4*[fluorescence artefact?]	9.4
Cn1c(=O)cc(SCC(=O)NCc2cccnc2)c2ccccc21	-15.9	16.7	112.6	-5.3	-2.7	6.5
CCN(CC)c1ccc(-c2nnc(SCC(=O)Nc3ccccc3C#N)n2-c2ccccc2)cc1	28.9	-4.0	104.0	1.0	52.4*[fluorescence artefact?]	1.4
CCN(CC)c1ccc2cc(NC(=O)CCC(=O)O)c(=O)oc2c1	5.4	7.2	117.2	.	2.6	.
Cc1cc(N2C(=O)C(O)=C(C(=O)c3ccco3)C2c2ccc(O)cc2)no1 (stereo not given)	-3.7	-7.9	88.5	-4.5	2.7	5.8
O=C(CCc1ccccc1)Nc1nnc(-c2ccc3c(c2)CCCC3)o1	8.0	-5.0	110.7	0.6	4.0	5.3
CCN(CC)c1ccc(/C=C(/C#N)c2nc3ccc(C)cc3[nH]2)c(OC(C)C)c1	.	.	.	2.5	.	138.1*[fluorescence artefact?]
S=C(Nc1ccc2cn[nH]c2c1)Nc1ccc2cn[nH]c2c1	.	45.1	.	.	.	.
Cc1ccc(-c2nnn(CC(=O)Nc3ccc4nn(-c5ccccc5)nc4c3)n2)o1	39.4	5.4	154.7	1.0	58.2*	11.2
CCCCCCc1cc2cc(C(=O)NC)c(=N)oc2cc1O	.	.	.	4.4	.	70.1*
CCn1c2ccccc2c2nnc(NCCCO)nc21	.	-4.6	.	.	.	.
Cc1sc2ncnc(NCCN3CCOCC3)c2c1C	-9.7	15.6	101.4	-2.4	-11.1	1.3
CN1CCc2c(sc3c2C(=O)NC(c2ccc(-c4cccc(Cl)c4)o2)N3)C1 (stereo not given)	20.5	-0.5	57.0	.	41.7	.
CC1CCN(S(=O)(=O)c2ccc(NC(=O)Cc3cccs3)cc2)CC1	61.9*	-4.1	56.7	7.6	74.2*	12.4
Clc1ccccc1C(Nc1cnccn1)Nc1cnccn1	.	34.7	.	.	.	.
COc1ccc(Cc2nc3ccc(S(=O)(=O)N4CCOCC4)cc3[nH]2)cc1OC	-6.4	-21.0	110.5	3.1	-4.3	9.1
CCOc1ccc(S(=O)(=O)N2CCCC2)cc1	0.8	2.6	105.1	0.3	-2.8	4.6
CN1CC(c2ccc(C#N)cc2)C2(COc3ccccc3C2=O)C12C(=O)Nc1ccccc12 (stereo not given)	.	.	.	-0.6	.	9.6
Cc1c(C(=O)O)nc(/C=C/C(=O)O)[nH]c1=O	.	3.8	.	.	.	.
CC1(C)Cc2ccccc2-c2nnc(SCC(=O)Nc3nc4ccccc4s3)n21	15.5	1.1	144.2	0.0	55.7*[fluorescence artefact?]	4.5
COc1ccc(CCNC2CCN(C)CC2)cc1OC	-0.3	1.4	130.2	-0.8	-5.2	4.3
Cc1nnc(-c2ccccc2)c(=O)n1/N=C/c1c(O)ccc2ccccc12	.	.	.	2.9	.	129.6*[fluorescence artefact?]
O=C(O)c1ccccc1N[C@H](c1ccccc1)c1ccc2cccnc2c1O	.	-2.0	.	.	.	.
SMILES	ERb coact inh	Smad3 FoxH1 inh	ERa coact pot	FAK blocker	ERa SRC1 inh	HIV Rev-RRE inh
CC(=O)NC1=C(OS(=O)(=O)c2ccc(C)cc2)CN(C)C1=O	.	14.2	.	.	.	.
O=C(CCc1ccccc1)Nc1nnc(-c2cccs2)o1	69.9*	0.7	97.1	1.9	0.0	1.4
COC(=O)c1ccc2c(c1)C(C)(C)C(/C=C/c1ccc(O)cc1)=[N+]2C	.	.	.	0.1	.	78.9*[fluorescence artefact?]
Nc1ccc2nc(-c3ccccn3)[nH]c2c1	76.2*[fluorescence artefact?]	1.1	11.5	7.5	96.5*[fluorescence artefact?]	-2.6
COc1ccc2[nH]c3nc(SCC(=O)NNC(=O)c4ccc(OC)c(OC)c4)nnc3c2c1	.	.	.	-0.4	.	2.6
CCN1C(=O)/C(=c2\o/c(=C3\C=Cc4ccccc4N3CC)c(=O)n2CC)SC1=S	35.9	2.1	18.0	0.3	77.2*[fluorescence artefact?]	4.5
c1cncc(CNCc2cccnc2)c1	.	-7.4	.	.	.	.
CSc1nc2ccccc2n1Cc1cccc(F)c1	74.9*[fluorescence artefact?]	7.3	92.8	3.8	1.9	10.2
Cc1nc(SCC(=O)OCc2ccccc2)c(C#N)c(-c2ccccc2)c1C(=O)Nc1ccccc1	.	.	.	0.1	.	16.9
COc1cc(OC)c(C2CC(=O)N3CN(c4ccccc4)CSC3=C2C#N)cc1OC (stereo not given)	4.5	6.2	68.6	0.1	-16.2	2.3
CCN(CC)c1ccc2cc(C(C)=O)c(=O)oc2c1	-10.8	1.3	106.3	4.2	-9.0	126.1*[fluorescence artefact?]
O=C(O)CCCCn1ccc(=O)[nH]c1=O	.	-6.9	.	.	.	.
CCOc1cc(N(CC)CC)ccc1/C=C(/C#N)c1nc2ccccc2[nH]1	.	.	.	-3.0	.	132.4*[fluorescence artefact?]
N#C/C(=C/c1ccc(N2CCCCC2)o1)C(=O)Nc1ccc(Cl)cc1	.	.	.	1.0	.	139.3*[fluorescence artefact?]
CN(CCOc1ccc(Cl)cc1)c1ccc(S(=O)(=O)N2CCCCC2)cn1	14.9	12.6	235.7*[fluorescence artefact?]	-0.8	17.1	11.5
N#CC1=C(N)OC2=C(CC/C2=C\c2ccccc2)C1c1ccccc1 (stereo not given)	.	.	.	-3.7	.	135.6*[fluorescence artefact?]
CN(CCC(=O)O)S(=O)(=O)c1ccccc1	.	-11.6	.	.	.	.
COc1cc(C(=O)Nc2cc(-c3nc4cc(C)ccc4o3)ccc2C)cc(OC)c1OC	59.6*[fluorescence artefact?]	-0.8	59.2	9.8	74.2*[fluorescence artefact?]	3.6
Cc1ccc(CSCC(=O)N2CCOCC2)cc1	-0.9	8.7	111.1	-0.6	6.3	3.3
Cc1nc(C)c(C(=O)Nc2nc3c(C)cccc3s2)o1	90.7*[fluorescence artefact?]	4.4	26.4	18.4	91.6*[fluorescence artefact?]	8.7
Cn1c(=O)c2c(ncn2CC(O)CO)n(C)c1=O (stereo not given)	1.5	-2.7	127.5	.	-1.1	.
O=C(CNC(=O)c1ccco1)OCc1ccc(Cl)cc1	59.8*	17.2	133.1	0.3	1.3	3.3
CCN=C(N/N=C/c1ccc([N+](=O)[O-])cc1)SC	.	.	.	-7.5	.	3.5
Cc1c(/C=N/n2cnnc2)c2ccccc2n1CCOc1ccc(Cl)cc1	4.5	-5.7	119.5	6.6	52.6*	3.2
O=C(CC(C(=O)N1CCc2ccccc21)n1ccnc1)N1CCc2ccccc2C1 (stereo not given)	-19.6	16.1	112.9	4.4	-46.0	60.0*
CCOC(=O)C1C(c2cccs2)NC(=O)NC1(O)C(F)(F)F (stereo not given)	-1.4	7.3	527.4*[fluorescence artefact?]	-2.4	-2.3	3.7
